In article PMC6531306 (Theranostics, 2019):

Experiments:
[1] = test system: isolated a and a'c domains of PDI; test: PDI reductase assay with isolated domains; assay type: biochemical; settings: domains 1.6 μM; PACMA31 100 μM, 35G8 1 μM
How it was run: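 Isolated His-tagged a and a'c domains were expressed in E. coli and Ni-NTA purified. Each domain was incubated with test compound for 45 min at room temperature in 100 mM sodium phosphate, 2 mM EDTA, 8 μM DTT, pH 7.0. DTT (100 μM) and insulin (130 μM) were then added, and aggregation of reduced insulin B chain was monitored at 650 nm.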

U87MG xenografts = test: Mouse flank xenograft model of GBM; assay type: in vivo, mice; settings: TMZ 5 mg/kg oral gavage, five days/week, two weeks
How it was run: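 Athymic nude Foxn1nu mice (4–6 weeks) bore subcutaneous flank U87MG or D54 xenografts (250,000 cells in RPMI:Matrigel 1:1). From 100 mm3, they received test compound 20 mg/kg i.p. in 5 % DMSO/65 % 1,2-propanediol/30 % saline and/or TMZ 5 mg/kg in Ora-Plus by oral gavage, five days/week for two weeks. Body weight was recorded twice weekly.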

a domain of PDI = a domain of PDI (Homo sapiens, UniProt P07237); test: AMS assay; assay type: binding; settings: 20 μM domain, 40 μM compound, 1 h
How it was run: (§1)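 Isolated a or a'c domain (20 μM) was incubated with or without 40 μM test compound for 1 h in PBS at 25 °C. Free thiols were then blocked with 2 mM AMS. Samples were resolved by SDS-PAGE and stained with Coomassie blue.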

Sox2 = test: Western blot of stemness marker; assay type: cell-based; settings: Figure 4H
How it was run: (§2)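 Protein was measured by BCA. Lysates were resolved on 10 % or 4–12 % gels and transferred to PVDF. Membranes were blocked (StartingBlock or 5 % BSA) and probed with primary antibodies. Detection used DyLight 800 infrared imaging or HRP secondaries with ECL.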

a'c domain of PDI = a'c domain of PDI (Homo sapiens, UniProt P07237); test: AMS assay; assay type: binding; settings: 20 μM domain, 40 μM compound, 1 h
How it was run: as §1

[2] = test system: D54, U87MG and A172 cells; test: Western blot of DNA repair and DDR proteins; assay type: cell-based, human; settings: 24 hours
How it was run: as §2

U87MG cells = assay type: cell-based, human; settings: Hallmark E2F Targets
[3] = test system: PDI, PDIp, ERp57, ERp46, ERp72, P5, and ERp18; test: PDI reductase assay, panel of PDI family members; assay type: biochemical; settings: family members 1 μM, compound 40 μM

Sequence of a'c domain of PDI (P07237 349-508 limits assumed): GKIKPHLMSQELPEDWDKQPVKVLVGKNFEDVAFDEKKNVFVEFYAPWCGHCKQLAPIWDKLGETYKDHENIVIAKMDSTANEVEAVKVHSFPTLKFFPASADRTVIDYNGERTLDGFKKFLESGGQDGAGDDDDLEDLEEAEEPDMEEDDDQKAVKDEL
Sequence of a domain of PDI (P07237 18-134 limits assumed): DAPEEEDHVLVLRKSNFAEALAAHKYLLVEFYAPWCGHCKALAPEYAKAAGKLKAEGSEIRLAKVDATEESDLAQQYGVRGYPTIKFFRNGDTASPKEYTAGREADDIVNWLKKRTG

C[C@]12CC[C@@H]3c4ccc(O)cc4CC[C@H]3[C@@H]1CC[C@@H]2O [Estradiol, estradiol]
inhibition of reductase activity of isolated domains [1]: did not inhibit

Cn1nnc2c(C(N)=O)ncn2c1=O [TMZ, temozolomide]
decrease in body weight (U87MG xenografts): 15%

CCN(C)C(=O)C1(CCOc2ccccc2)CCN(Cc2ccc(O)c(Cl)c2)CC1 [bepristat 1a]
inhibition of reductase activity of isolated domains [1]: did not inhibit

PACMA31
AMS binding to a domain thiols (a domain of PDI): blocked AMS binding | Sox2 protein expression (Sox2): dose-dependently abrogated | AMS binding to a'c domain thiols (a'c domain of PDI): blocked AMS binding | inhibition of reductase activity of isolated domains [1]: inhibit reductase activity | E2F1 and RAD51 protein expression [2]: dose-dependently lower | genes of the E2F targets gene set downregulated (U87MG cells): 72% | selectivity among PDI family members [3]: inhibits all tested PDI family enzymes
